Only some compounds are listed: those with a hit (about 1.1% of all), similar ones and a draw of the others.
PMI act: activators of human phosphomannose isomerase. purified human PMI, coupled resazurin fluorescence, 20 min; hits give high values; 1 = vehicle control, 0 substrate-free wells. activation factor at 20 µM. 190,000 tested, 0.005% active. AID 1214;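 active = activation factor of 2 or more at 20 µM, relative to plate controls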
Target sequence (P34949 whole entry, looked up): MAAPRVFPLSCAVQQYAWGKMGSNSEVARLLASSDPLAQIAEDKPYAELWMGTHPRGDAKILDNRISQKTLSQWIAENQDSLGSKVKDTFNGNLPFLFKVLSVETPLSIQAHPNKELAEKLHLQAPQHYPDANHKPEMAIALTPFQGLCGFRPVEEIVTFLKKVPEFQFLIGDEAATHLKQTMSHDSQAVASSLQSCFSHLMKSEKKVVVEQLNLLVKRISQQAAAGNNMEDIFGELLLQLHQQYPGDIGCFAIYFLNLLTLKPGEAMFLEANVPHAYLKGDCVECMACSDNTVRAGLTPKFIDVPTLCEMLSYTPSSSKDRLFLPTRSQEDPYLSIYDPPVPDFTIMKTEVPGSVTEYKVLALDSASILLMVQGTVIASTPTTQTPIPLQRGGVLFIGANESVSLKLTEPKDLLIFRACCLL
Diaph act CS: counter-screen for diaphorase-based assays: diaphorase activators and chemical reducers | activation factor at 20 µM | Diaphorase/resazurin coupled assay, resorufin fluorescence, 16 min; hits give high values; 1 = vehicle wells, 0 = NADH-free wells | AID 1229 | 190,000 tested, 0.005% active;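 active = diaphorase activity raised at least twofold by the compound at 20 µM; inactive = activation factor below 2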
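Material: Clostridium kluyveri diaphorase, purified enzyme; Quantity: enzyme 0.07 U/mL final; Medium: HEPES pH 7.4 buffer with MgCl2 and Tween 20; Dosing: single compound dose of 20 µM, 1% DMSO final; Schedule: 16 min reaction at room temperature; Measured by: red resorufin fluorescence at 544/590 nm excitation/emission.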
G6PDH CS: counter-screen for G6PDH assay hits: L. mesenteroides G6PDH inhibition. Purified L. mesenteroides G6PDH, diaphorase/resazurin coupled fluorescence, 45 min. inhibition, % at 5 µM. 200,000 tested, 0.12% active. AID 1020; in the data active = inhibition above about 50%
Diaph inh CS: inhibits diaphorase or chemically oxidizes, flagging diaphorase assay artifacts; inhibition, % at 20 µM; 190,000 tested, 0.69% active; diaphorase resazurin-to-resorufin fluorescence, NADH, 16 min; bacterial (C. kluyveri) enzyme, not human; AID 1217;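 active = primary screen inhibition at 20 µM above a set limit, cut at about 50% in these data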
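controls = No-NADH positive control and DMSO neutral control | system = Clostridium kluyveri diaphorase enzyme | timing = reaction incubation of 16 min at room temperature | signal = resorufin fluorescence 544/590 nm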
PMI act hi M6P: increases human PMI activity with near-saturating mannose 6-phosphate | P34949 | coupled PMI enzyme assay, resazurin fluorescence, 20 min; hits give high values; 1 = untreated enzyme, 0 = substrate-free blank | activation factor at 20 µM | 190,000 tested, 0.34% active | AID 1216;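 active = activation factor of 2 or more at 20 µM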
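Technique: Diaphorase-driven resazurin-to-resorufin fluorescence, excitation 544, emission 590 nm | Assay system: Human PMI in coupled enzyme assay | Times: Enzyme reaction with compound 20 min at room temperature | Medium: HEPES-buffered pH 7.4 with magnesium and detergent | Reagent: Mannose-6-phosphate 1.0 mM (near-saturating) plus 0.22 mM NADP+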
Of the large screens only hits and unclear results are named; the others gave an inactive call.

O=C(NCc1ccco1)c1cnn2c(C(F)(F)F)cc(-c3cccs3)nc12	Diaph inh CS 58
CC(C)S(=O)(=O)C1=NSC2=NC(=O)/C(=C\c3ccc(-c4cccc(C(=O)O)c4)o3)C(=N)N21	Diaph inh CS 74.3
O=c1[nH]c(Cc2ccccn2)nc2scc(-c3ccccc3Cl)c12	PMI act hi M6P 2.1
O=C(NCCN1CCOCC1)c1cc(Sc2ccccc2Cl)nc2ccccc12	none
O=C(COC(=O)Cn1cnc2ccccc21)NCCC1=CCCCC1	none
CCN1CCN(CC(=O)c2cc(Cl)ccc2Cl)CC1	PMI act hi M6P 2
COc1ccccc1N1CCN(Cc2ccc(O)c3ncccc23)CC1	Diaph inh CS 57
CN(C)S(=O)(=O)c1ccc(NC(=O)CN2CCCc3ccccc32)cc1	none
CC(=O)Nc1ccccc1OCC(=O)c1cc(C)n(Cc2cccs2)c1C	none
CCOc1cc(N2CCOCC2)c(OCC)cc1NC(=O)c1c(-c2ccccc2Cl)noc1C	none
COc1cc(C)ccc1N(CCCN1C(=O)c2cccc3cccc(c23)C1=O)C(=O)c1cccs1	Diaph inh CS 72
CCCCCN(C(=O)NC(=O)Nc1ccccc1C)S(=O)(=O)c1ccccc1	none
CCOc1cc2c(C#N)c(N3CCCCC3)nc(N)c2c(N)n1	Diaph inh CS 58
O=C(NNc1ccc([N+](=O)[O-])cc1)c1ccccc1F	PMI act hi M6P 2.3
CC(C)c1nc2sc3c(NCc4ccccc4)ncnc3c2c2c1COC(C)(C)C2	Diaph inh CS 58
CC(C)(C)c1ccc(/C=N/Nc2cccc(C(=O)O)c2)cc1	PMI act hi M6P 2
Cc1ccc(NC(=O)c2ccccc2OCC(=O)Nc2cccc(Cl)c2C)nc1	none
Cc1ccc2cc(C3C(C#N)=C(N)Oc4c3ccc3cccnc43)c(=O)[nH]c2c1 (stereo not given)	none
O=C(CNc1ccc2ccccc2c1)N/N=C/c1cc2ccccc2nc1Cl	Diaph inh CS 52
CCOC(=O)C1CCN(Cc2ccccc2C(F)(F)F)CC1	none
CC(C)N(C(=O)Nc1ccc2nccnc2c1)C(C)C	Diaph inh CS 65.0
CCOC(=O)C1(Cc2cccc(F)c2)CCN(Cc2cnn(CC)c2C)CC1	none (no result: PMI act, Diaph act CS, Diaph inh CS, PMI act hi M6P)
COc1cc(CCC(=O)NNC(=O)c2ccc(C)cc2)cc(OC)c1OC	none
O=C(COc1cccc(Cl)c1)N/N=C\c1cc2ccccc2nc1Cl	none
CC(=O)N(Cc1ccc(F)cc1)C1=C(NCc2ccccc2)C(=O)c2ccccc2C1=O	G6PDH CS 51.2
Clc1ccc(C[n+]2csc3ccccc32)cc1	PMI act hi M6P 2.2
CCOC(=O)c1csc(N)n1	none
Cc1cc2ncn(CC3CC3(Cl)Cl)c2cc1C (stereo not given)	none
CCOc1cc2c(C#N)c(N3CCNCC3)nc(N)c2c(N)n1	none
COc1cc(C(=O)ON=C2C(C)=CC(=O)C=C2C)cc(OC)c1OC	Diaph inh CS 75.9
CC(=O)Nc1ccc(N(C(=O)Cn2nnc3ccccc32)C(C(=O)NC2CCCC2)c2ccc(O)c(O)c2)cc1 (stereo not given)	Diaph inh CS 55.9
C/C(=N\Nc1ccc(Cl)c(C(=O)O)c1)c1ccc2c(c1)OCO2	PMI act hi M6P 2.8
O=S(=O)(c1ccc(-c2ccccc2)cc1)N1CCOCC1	none
NC1=CC(=O)c2cccc3cccc1c23	Diaph inh CS 63.0
NC(=S)n1[nH]c(-c2ccc([N+](=O)[O-])cc2)c(N=Nc2cccc([N+](=O)[O-])c2)c1=O	Diaph inh CS 79.4
CCCCC(=O)Nc1ccc(NC(=O)c2ccc(C)c([N+](=O)[O-])c2)cc1OC	none
Cc1cc(C)c(NC(=S)N(CCCN2CCOCC2)Cc2cccnc2)c(C)c1	none
COc1ccc(-c2n[nH]c(=S)n2/N=C/C=C\c2ccccc2OC)cc1	none
CCOC(=O)NC1(Nc2ccc(Cl)cn2)Oc2ccccc2O1	Diaph inh CS 54
O=C(/C=C/c1ccccc1)NNc1ccc(Cl)cc1	PMI act hi M6P 2.7
Cc1csc(NC(=O)CSc2nnc(NC(=O)COc3ccccc3)s2)n1	none
COc1cc(C)c(NC(=O)C(=S)NCCc2ccccc2)cc1C	none
COc1cc(/C=N/NC(=O)c2cc3ccccc3cc2O)ccc1OCCN1CCCCC1	Diaph inh CS 89.3
